How the values were obtained:
PTPα = PTPα (Homo sapiens, UniProt P18433); test: PTP activity assay with pNPP, PTPα; format: biochemical
Outline: (§1)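 Reactions started by adding enzyme to mixtures with various pNPP and test-compound concentrations. Rates were fitted with an enzyme-kinetics model for Ki.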

CD45 = molecular target: T1, CD45 (Homo sapiens, UniProt P08575); test: PTP activity assay with pNPP, CD45; format: biochemical
T1 sequence (P08575 26-1306): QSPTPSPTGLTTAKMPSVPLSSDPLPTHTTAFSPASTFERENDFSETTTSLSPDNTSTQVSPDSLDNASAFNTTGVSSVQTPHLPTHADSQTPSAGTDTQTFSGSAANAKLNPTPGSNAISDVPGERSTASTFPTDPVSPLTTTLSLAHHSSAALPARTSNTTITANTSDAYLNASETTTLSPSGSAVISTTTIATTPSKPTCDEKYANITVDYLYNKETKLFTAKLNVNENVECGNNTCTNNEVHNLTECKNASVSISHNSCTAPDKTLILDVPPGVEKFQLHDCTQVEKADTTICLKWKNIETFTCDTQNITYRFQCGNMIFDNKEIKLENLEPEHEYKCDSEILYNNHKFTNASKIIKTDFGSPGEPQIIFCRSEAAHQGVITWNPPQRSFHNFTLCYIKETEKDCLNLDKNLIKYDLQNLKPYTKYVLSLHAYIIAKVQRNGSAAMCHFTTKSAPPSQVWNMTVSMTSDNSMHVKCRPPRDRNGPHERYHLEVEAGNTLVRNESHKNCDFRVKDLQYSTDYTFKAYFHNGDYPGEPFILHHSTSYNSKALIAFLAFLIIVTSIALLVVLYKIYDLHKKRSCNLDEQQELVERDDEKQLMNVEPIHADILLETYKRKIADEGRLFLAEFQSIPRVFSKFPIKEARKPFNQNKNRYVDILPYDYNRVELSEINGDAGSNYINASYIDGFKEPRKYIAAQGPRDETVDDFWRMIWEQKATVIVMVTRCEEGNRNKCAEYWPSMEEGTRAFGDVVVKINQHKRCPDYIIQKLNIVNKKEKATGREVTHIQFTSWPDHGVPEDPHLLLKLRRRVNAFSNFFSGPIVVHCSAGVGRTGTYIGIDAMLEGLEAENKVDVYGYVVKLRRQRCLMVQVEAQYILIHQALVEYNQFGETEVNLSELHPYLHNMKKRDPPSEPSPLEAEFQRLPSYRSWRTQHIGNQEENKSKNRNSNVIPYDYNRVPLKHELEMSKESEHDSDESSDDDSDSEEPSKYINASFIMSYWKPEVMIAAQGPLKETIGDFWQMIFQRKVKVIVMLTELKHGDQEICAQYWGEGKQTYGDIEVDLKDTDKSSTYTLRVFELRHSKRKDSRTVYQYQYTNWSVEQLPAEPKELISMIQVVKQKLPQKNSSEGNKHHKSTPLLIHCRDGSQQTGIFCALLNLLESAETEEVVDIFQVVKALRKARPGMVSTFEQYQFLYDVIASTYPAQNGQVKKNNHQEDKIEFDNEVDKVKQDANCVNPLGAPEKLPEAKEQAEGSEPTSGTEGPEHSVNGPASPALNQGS
Outline: as §1

VHR = VHR (Homo sapiens, UniProt P51452); test: PTP activity assay with pNPP, VHR; format: biochemical
VHR, sequence (P51452 whole entry, species assumed): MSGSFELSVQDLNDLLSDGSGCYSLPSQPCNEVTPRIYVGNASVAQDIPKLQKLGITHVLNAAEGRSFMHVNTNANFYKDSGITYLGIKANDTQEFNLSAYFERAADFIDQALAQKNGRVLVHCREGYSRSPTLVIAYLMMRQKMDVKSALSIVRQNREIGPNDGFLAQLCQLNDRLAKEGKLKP
Outline: as §1

[1] = system: pSrc416 in PTP1B−/− mouse embryo fibroblast cells; test: Src phosphorylation at Tyr416 in cells; format: cell-based; details: treated for two hours, various concentrations
Outline: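 PTP1B−/− mouse embryo fibroblasts at 80% confluence were exposed to test compound for two hours, then lysed and cleared at 15,000 rpm for 10 min. 30 μg total protein run on SDS-PAGE and blotted to PVDF. Probed with anti-pSrc416, anti-pSrc527 and anti-Src antibodies, HRP-conjugated secondaries.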

PTPα, sequence (P18433 20-802): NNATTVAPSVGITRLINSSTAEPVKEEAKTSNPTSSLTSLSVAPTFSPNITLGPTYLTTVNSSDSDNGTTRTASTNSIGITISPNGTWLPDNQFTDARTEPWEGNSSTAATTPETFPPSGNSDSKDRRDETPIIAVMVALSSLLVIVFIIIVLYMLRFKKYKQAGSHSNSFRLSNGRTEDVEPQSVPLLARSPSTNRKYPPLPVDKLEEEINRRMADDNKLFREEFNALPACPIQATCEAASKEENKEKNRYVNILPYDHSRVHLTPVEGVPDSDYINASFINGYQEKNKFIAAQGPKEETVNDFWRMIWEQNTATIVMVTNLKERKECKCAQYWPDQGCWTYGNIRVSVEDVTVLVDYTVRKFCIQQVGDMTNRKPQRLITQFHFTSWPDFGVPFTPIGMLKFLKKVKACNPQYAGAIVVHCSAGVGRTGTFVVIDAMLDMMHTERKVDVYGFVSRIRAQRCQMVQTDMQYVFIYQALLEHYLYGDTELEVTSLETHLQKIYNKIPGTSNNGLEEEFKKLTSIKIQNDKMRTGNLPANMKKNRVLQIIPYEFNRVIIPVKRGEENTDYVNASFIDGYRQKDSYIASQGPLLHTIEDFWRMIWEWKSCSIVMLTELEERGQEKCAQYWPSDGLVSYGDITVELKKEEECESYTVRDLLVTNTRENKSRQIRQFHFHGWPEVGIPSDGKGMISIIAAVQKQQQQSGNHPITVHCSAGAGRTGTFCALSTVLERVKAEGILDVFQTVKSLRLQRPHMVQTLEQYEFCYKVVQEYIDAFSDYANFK

For `CCc1ccc(C(=O)NCCCC[C@H](NC(=O)[C@H](Cc2ccc(C(F)(F)P(=O)(O)O)cc2)NC(=O)[C@H](Cc2ccccc2)NC(=O)CO[C@H]2C[C@@H](C)CC[C@@H]2C(C)C)C(N)=O)cc1` [Compound 8], the Ki (PTPα) was greater than 1000 nM, the Ki (CD45) was greater than 1000 nM and the Ki (VHR) was greater than 1000 nM. The “effect on pSrc416 phosphorylation” value [1] was “dose-dependent increase”.

— article PMC2741613 (Journal of the American Chemical Society, 2009)
